Assay results taken from ChEMBL document CHEMBL1151703, “Irreversible inhibition of dihydrodipicolinate synthase by 4-oxo-heptenedioic acid analogues” (Bioorg Med Chem, 2008).
The source made the active and inactive calls. No cut-off for these calls is given here.

Key:
[1] = molecular target: T1, 4-hydroxy-tetrahydrodipicolinate synthase (Bacillus subtilis (strain 168), UniProt Q04796); experiment: Inhibition of Bacillus subtilis DHDPS
T1 sequence (Q04796 whole entry): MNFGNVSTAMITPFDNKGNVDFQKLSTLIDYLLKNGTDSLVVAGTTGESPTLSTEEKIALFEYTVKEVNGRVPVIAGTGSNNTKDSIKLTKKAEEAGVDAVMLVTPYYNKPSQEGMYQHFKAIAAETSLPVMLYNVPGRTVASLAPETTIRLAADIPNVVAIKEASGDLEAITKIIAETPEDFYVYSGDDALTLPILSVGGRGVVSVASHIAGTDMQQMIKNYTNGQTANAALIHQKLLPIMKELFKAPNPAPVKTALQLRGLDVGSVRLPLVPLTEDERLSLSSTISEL

[2] = molecular target: T2, 4-hydroxy-tetrahydrodipicolinate synthase (Escherichia coli K-12, UniProt P0A6L2); experiment: Inhibition of Escherichia coli DHDPS
T2 sequence (P0A6L2 whole entry): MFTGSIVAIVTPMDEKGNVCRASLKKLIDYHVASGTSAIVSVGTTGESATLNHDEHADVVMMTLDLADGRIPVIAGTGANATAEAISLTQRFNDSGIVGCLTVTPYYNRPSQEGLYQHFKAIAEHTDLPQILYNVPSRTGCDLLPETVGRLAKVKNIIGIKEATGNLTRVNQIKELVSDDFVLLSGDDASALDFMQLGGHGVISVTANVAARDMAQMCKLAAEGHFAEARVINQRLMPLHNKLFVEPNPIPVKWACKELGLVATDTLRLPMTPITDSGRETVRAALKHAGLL

[3] = molecular target: T3, 4-hydroxy-tetrahydrodipicolinate synthase (Escherichia coli K-12) (UniProt P0A6L2); experiment: Inactivation of Escherichia coli recombinant DHDPS
T3 sequence (whole entry): T2 sequence (P0A6L2 whole entry)
Method in brief: (§1)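 Recombinant E. coli DHDPS, purified, pre-incubated with inhibitor for various times before activity measurement in a coupled assay with E. coli DHDPR (modified coupled assay) at 30 °C; inhibitor range 0.1–250 mM across compounds. Each decay curve was fitted to give kobs; kobs versus [I] was fitted to give kinact and Ki(app); the second-order rate constant is kinact/Ki(app).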

[4] = molecular target: T2, 4-hydroxy-tetrahydrodipicolinate synthase; experiment: (§2) Inhibition of Escherichia coli recombinant DHDPS overexpressed with DHDPR assessed as residual activity by modified coupled assay; conditions: read-out: Ki(app); method in brief: as §1
[5] = molecular target: T3, 4-hydroxy-tetrahydrodipicolinate synthase (Escherichia coli K-12); experiment: as §2; conditions: TDE = time-dependent effect; method in brief: as §1
[6] = molecular target: T3, 4-hydroxy-tetrahydrodipicolinate synthase (Escherichia coli K-12); experiment: Ratio of Kinact to Ki(app) for Escherichia coli recombinant DHDPS; method in brief: as §1
[7] = molecular target: T3, 4-hydroxy-tetrahydrodipicolinate synthase (Escherichia coli K-12); experiment: Inhibition of Escherichia coli recombinant DHDPS overexpressed with DHDPR assessed as residual activity at 2 mM within 6 min by modified coupled assay; method in brief: as §1
[8] = Inhibition of succinyl co-transferase; conditions: read-out: Ki(app)

Row | Compound | Ki [2] | Kinact [3] | Ki [4] | Activity [5] | Ratio [6] | further results
1 | O=C(O)C(=O)CCCC(=O)C(=O)O |  |  |  |  |  | Ki [1]: 160 µM
2 | CCC(=O)C(=O)O | 830 µM |  |  |  |  | 
3 | O=C(O)C(=O)CF | 220 µM |  |  |  |  | 
4 | CCCC(=O)C(=O)O | 700 µM |  |  |  |  | 
5 | O=CC(=O)O [GLYOXYLATE] | 16 µM |  |  |  |  | 

Second part, led by results:

Row | Ki [2] | Kinact [3] | Ki [4] | Activity [5] | Ratio [6] | Compound | further results
6 |  | 4.1 ×10⁻³ /s | 32400 µM | tde | 0.12 M⁻¹ s⁻¹ | O=C(O)/C=C/C(=O)CCC(=O)O | 
7 |  | 1.2 ×10⁻³ /s | 10900 µM | tde | 0.11 M⁻¹ s⁻¹ | CCOC(=O)/C=C/C(=O)CCC(=O)OCC | 
8 |  | 29 ×10⁻³ /s | 4950 µM |  | 5.9 M⁻¹ s⁻¹ | CCOC(=O)/C=C/C(=O)/C=C/C(=O)OCC | Activity [7]: Active
9 |  | 1.9 ×10⁻³ /s | 1630 µM | tde | 1.2 M⁻¹ s⁻¹ | O=C(O)/C=C/C(=O)/C=C/C(=O)O | Ki [8]: 530 µM
